PG9 Ab binder = small molecules binding HIV-1 gp120 antibody PG9. AID 624416. inhibition, % at 6.7 µM. TR-FRET gp120-PG9 antibody binding. hit rate 0.43% among 360,000; in the data active means inhibition above about 8.5%
NR2E3 ag-1 = activates human photoreceptor nuclear receptor NR2E3; Q9Y5X4; GST-NR2E3/biotin-RetCOR TR-FRET, 1536-well; inhibition of corepressor binding, % at 4.78 µM; hit rate 0.12% among 320,000; AID 2300;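 active means percent inhibition above the cutoff of mean plus 3 SD of all tested compounds, set per screening campaign, cut at about 20% in these data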;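 further: 0% = DMSO wells and 100% = biotin wells as full block of FRET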
Target sequence (Q9Y5X4 whole entry, looked up): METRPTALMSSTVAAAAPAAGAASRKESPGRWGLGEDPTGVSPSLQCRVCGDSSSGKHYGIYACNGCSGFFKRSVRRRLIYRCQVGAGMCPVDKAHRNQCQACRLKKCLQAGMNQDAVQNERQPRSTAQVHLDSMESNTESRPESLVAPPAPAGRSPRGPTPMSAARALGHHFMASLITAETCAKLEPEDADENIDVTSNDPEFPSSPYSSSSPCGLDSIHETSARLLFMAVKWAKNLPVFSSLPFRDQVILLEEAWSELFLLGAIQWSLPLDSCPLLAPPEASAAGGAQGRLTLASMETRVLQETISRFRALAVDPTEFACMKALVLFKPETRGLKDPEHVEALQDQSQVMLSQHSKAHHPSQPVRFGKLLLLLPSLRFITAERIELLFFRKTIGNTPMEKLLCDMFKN
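Material: NR2E3–RetCOR corepressor complex | Quantity: 1.35 nM GST-tagged NR2E3 final | Schedule: 5 h at 4 °C | Replication: Singlicate compound wells | Reagent: RetCOR corepressor, biotinylated, 7 nM | Controls: Biotin wells as high control, 0.6% DMSO wells as low control | Signal: TR-FRET, Eu(K)-anti-GST donor, streptavidin-D2 acceptor, ex 340, em 617/671 nm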
NR1D1 modulator = modulates human Rev-erb alpha binding to DNA; hit rate 0.79% among 370,000; activity, % at 10 µM; P20393; Rev-erbα–FITC-DNA binding, fluorescence polarization, 90 min; AID 1259318;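 active means activity above about 14%, limit read from the data; passing the limit was not always enough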;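 further: 0% = DMSO wells with 35 nM protein and 100% = DMSO wells with 750 nM protein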
MT1-MMP act inh = MT1-MMP (human) activation inhibition; GFP/RFP ratio change, % at 20 µM; HT1080 RFP-PRO-GFP cells, GFP/RFP ratio fluorescence, overnight; percent of plate control window, DMSO zero; P50281; hit rate 0.061% among 360,000; AID 651647;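 active means GFP/RFP ratio change of at least 30% with cell ATP level not reduced by more than half and red fluorescence within 50% of control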
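Assay system: RFP-PRO-GFP reporter HT1080 cells; read-out basis: GFP/RFP fluorescence ratio; benchmarks: DMSO wells and RFP-L50D-GFP cells; doses: 20 µM single dose, 1% DMSO; schedule: overnight cell settling, then overnight compound exposure, 37 °C, 5% CO2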
NR2E3 ag-2 = activates human NR2E3 receptor; Q9Y5X4; CHO-S Gal4-NCOR/VP16-NR2E3 two-hybrid, luciferase; inhibition of corepressor binding, % at 3.98 µM; hit rate 0.35% among 360,000; AID 602229;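 active means inhibition above the mean of all tested compounds plus 3 SD, cut at about 70% in these data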;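 further: 0% = DMSO with NR2E3 transfected cells and 100% = cells lacking NR2E3 construct; higher means lower luciferase signal from less NR2E3 corepressor binding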
SKN-1 block = C. elegans SKN-1 inhibition; C. elegans VP596 Pgst-4::GFP/RFP ratio, acrylamide-induced, 24 h; inhibition, % at 21.8 µM; hit rate 0.49% among 360,000; AID 624304;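 active means interference check ratio from 0.5 to 1.5 plus GFP to RFP signal ratio inhibition reaching or exceeding a fixed threshold, cut at about 30% in these data, passing the limit was not always enough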
NR2E3 ag conf = NR2E3 agonism confirmed in two-hybrid assay | inhibition, % at 3.98 µM | AID 624378 | shares compounds with NR2E3 ag-2 | hit rate 51% among 2,300 | CHO-S mammalian two-hybrid NR2E3-NCOR, luciferase luminescence;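 active means average inhibition above a cutoff equal to the mean inhibition of all tested compounds plus one SD, cut at about 70% in these data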;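 further: 0% = DMSO in NR2E3 cells and 100% = DMSO in cells lacking NR2E3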
VP16 counter = GAL4-VP16 reporter inhibition in NR2E3 agonist counterscreen; CHO-S GAL4-VP16 luciferase reporter, luminescence; hit rate 29% among 2,300; inhibition, % at 3.98 µM; AID 624379; shares compounds with NR2E3 ag-2;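 active means mean inhibition above a cutoff equal to the average over all tested compounds plus one standard deviation, cut at about 70% in these data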;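 further: luciferase from a UAS reporter driven by GAL4-VP16 transactivation; 0% = DMSO with VP16-transfected cells and 100% = DMSO with cells lacking VP16; higher means less reporter light so more repression of VP16 activity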
* marks the source's active call; other numbers are inactive results; nt = no result shown. Rows were chosen to be rich in hits. Some 1.9% of all compounds tested hit in one or more screens of this group.

SMILES	PG9 Ab binder	NR2E3 ag-1	NR1D1 modulator	MT1-MMP act inh	NR2E3 ag-2	SKN-1 block	NR2E3 ag conf	VP16 counter
Cc1ccc(NC(=O)C(C)c2ccc(-c3ccccc3)c(F)c2)cc1 (stereo not given)	-1	0	3	-11	74*	4	89*	77*
Cc1[nH]c2ccccc2c1CC(=O)Nc1ccc(Nc2ccncc2)cc1	0	nt	-4	nt	nt	nt	nt	nt
O=[N+]([O-])c1cc(C(F)(F)F)cc([N+](=O)[O-])c1NCCNC(=S)Nc1ccc(Cl)c(Cl)c1	-1	2	9	7	65	5	98*	25
COc1ccc(CNC(=O)c2ccc3ccccc3n2)cc1OC	0	-1	-4	3	85*	-8	60	44
CCCCCCCCN1C(=O)[C@@H](CC(=O)NCCC(C)C)C[C@@]2(C(=O)OC)C1=C[C@H](C(C)C)O[C@@H]2C1CC1	nt	nt	2	nt	nt	nt	nt	nt
CCC1(OC(=O)CN(C)C)C(=O)OCc2c1cc1n(c2=O)Cc2cc3c(N)cccc3nc2-1 (stereo not given)	nt	nt	nt	2	66	6	84*	26
CC(C)C[C@@H](CN1CCCC1CN1C(=S)NC[C@@H]1Cc1ccc(O)cc1)N1C[C@H](Cc2ccccc2)N(CCc2ccccc2)C1=S (stereo not given in full)	0	nt	-7	-3	-18	-1	nt	nt
Cc1ccc(-c2nc(CSCC(=O)NCC3CCCO3)c(C)o2)cc1 (stereo not given)	5	1	10	0	49	5	62	45
O=C(Cn1cccc1C(=O)c1ccccc1)NCc1ccccc1	0	2	8	nt	3	17	nt	nt
O=C(N=Nc1c(O)[nH]c2c(Cl)cc(Cl)cc12)c1ccccc1O	-2	nt	-9	nt	nt	nt	nt	nt
COC(=O)[C@]12C[C@H](CC(=O)N3CCSCC3)C(=O)N(CCc3ccc(OC)c(OC)c3)C1=C[C@H](C(C)C)O[C@@H]2C1CC1	nt	nt	-2	nt	nt	nt	nt	nt
Cc1c(C(=O)NCCCN2CCCC2=O)oc2ccc(S(=O)(=O)N3CCOCC3)cc12	0	0	-3	5	5	-8	nt	nt
CCOC(=O)CC[C@@]1(C(=O)OCC)C[C@@H](CC(=O)N2CCCC2)C(=O)N2CCCC=C21	nt	nt	0	nt	nt	nt	nt	nt
CCOc1ccc(NS(=O)(=O)c2cc(OC)ccc2OC)cc1	-2	1	-5	4	-1	4	nt	nt
CCOC(=O)C1=CCN(S(=O)(=O)c2ccc(Cl)cc2)C1c1ccc(Br)cc1 (stereo not given)	0	nt	-5	nt	nt	nt	nt	nt
C=CCCN1[C@@H](Cc2ccccc2)COc2ccccc2S1(=O)=O	-1	nt	2	nt	nt	nt	nt	nt
COc1ccc(CC(=O)Nc2ccc(-c3cn4cccc(C)c4n3)cc2)cc1OC	-1	-3	-6	2	-23	-5	nt	nt
COc1ccc(-c2noc(CCCCC(=O)N3CCN(c4cc(C)ccc4C)CC3)n2)cc1	-1	nt	-4	7	99*	-4	97*	84*
Cc1ccc(S(=O)(=O)N(C)c2cccc3c2S(=O)(=O)N([C@H](C)c2ccccc2)C[C@@H](COCc2ccccc2)O3)cc1	0	nt	-2	nt	nt	nt	nt	nt
COC(=O)[C@]12C[C@H](CC(=O)N3CCN(C(=O)c4ccco4)CC3)C(=O)N(Cc3cccc4ccccc34)C1=C[C@H](C(C)C)O[C@@H]2C1CC1	nt	nt	7	nt	nt	nt	nt	nt
O=c1c2ccccc2sc2ccc(C#CC3(O)CCCCC3)cc12	-2	8	3	-2	99*	16	85*	73*
COC(/C(=N/O)c1ccc(Cl)cc1)c1ccccc1 (stereo not given)	1	3	5	-1	59	8	83*	58
CCOC(=O)N1CCN(C(=O)C[C@H]2C[C@@]3(C(=O)OC)C(=C[C@H](C(C)C)O[C@@H]3C3CC3)N(Cc3ccccc3)C2=O)CC1	-3	nt	-9	nt	nt	nt	nt	nt
O=C(CSc1nnc(Cn2nnc3ccccc32)o1)Nc1cccc(Cl)c1	1	-1	-1	4	-6	-19	nt	nt
Cc1ccc(S(=O)(=O)N2CCN(c3ncccn3)CC2)cc1C	0	3	1	5	6	10	nt	nt
SMILES	PG9 Ab binder	NR2E3 ag-1	NR1D1 modulator	MT1-MMP act inh	NR2E3 ag-2	SKN-1 block	NR2E3 ag conf	VP16 counter
Cc1cc(N2CCCC2=O)cc(C)c1S(=O)(=O)NCCOc1ccccc1	1	0	2	0	16	0	nt	nt
CC(=O)c1cccc(N=c2scc(-c3ccc(S(=O)(=O)N4CCOCC4)cc3)n2CCO)c1	-3	-1	0	-10	68	1	82*	77*
O=C(Nc1ccccc1-c1ccccc1)c1ccccc1	0	-1	1	-1	27	9	nt	nt
O=C1C(=O)c2cccnc2-c2ncccc21	-1	nt	-2	-15	72*	-2	89*	39
CC1CCCC/C1=N\NC(=S)NCCc1ccccc1 (stereo not given)	1	-1	3	0	50	4	-7	-5
Cc1cccc(CN2CCN([C@H]3CS(=O)(=O)N[C@@H]3COCc3ccccc3)CC2)c1	0	nt	4	4	-7	8	nt	nt
COc1ccc(CCNC(=O)c2ccc3ccccc3n2)cc1OC	0	6	-2	3	-22	-6	nt	nt
CCOC(=O)c1ccc(NS(=O)(=O)c2cc3c4c(c2)CCN4C(=O)CC3)cc1	0	-2	7	3	63	3	22	28
CCSc1nc2ccc(OC)cc2cc1C#N	0	-2	13	2	-1	-4	nt	nt
Nc1ccc(-c2cc3ccccc3oc2=O)cc1	-1	-1	-1	1	52	14	58	51
O=C(CCCn1c(=S)[nH]c2cc3c(cc2c1=O)OCO3)N1CCN(c2ccc(Cl)cc2)CC1	4	2	21	-2	3	21	nt	nt
COc1cc(OC)cc(C(=O)N=c2sc3ccccc3n2C)c1	2	2	16	-1	-30	-16	nt	nt
O=C(c1cc2nc(-c3ccc(F)cc3)cc(C(F)(F)F)n2n1)N1CCCCC1c1cccnc1 (stereo not given)	0	0	-6	-4	52	13	88*	66
COC(CNC(=O)[C@H](Cc1c[nH]c2ccccc12)NC1(C(=O)NCc2ccccc2)CCCCC1)OC	nt	nt	-3	nt	nt	nt	nt	nt
C=CC[n+]1c(/C=C2\C=Cc3cc(C)ccc3N2CC)ccc2ccccc21	-7	0	-5	28	90*	70	98*	91*
CN(Cc1ccc(F)cc1)C(=O)c1cccc(S(=O)(=O)N2CCN(c3ccc(F)cc3)CC2)c1	1	-2	8	-8	60	10	38	30
